# Test results from ChEMBL document CHEMBL1135184, “2,4-Disubstituted pyrroles: synthesis, traceless linking and pharmacological investigations leading to the dopamine D4 receptor partial agonist FAUC 356” (Bioorg Med Chem Lett, 2002).
# pEC50, pKi: −log10 of the molar value.
# Columns and labels:
# [1] = molecular target: T1, D(2) dopamine receptor (Homo sapiens, UniProt P14416); assay: Ability to displace […] radioligand from cloned human Dopamine receptor D2 in CHO cells; type: cell-based
# [2] = molecular target: T2, D(4) dopamine receptor (Homo sapiens, UniProt P21917); assay: Ability to displace [3H]spiperone radioligand from cloned human Dopamine receptor D4 in CHO cells; type: cell-based
# T2 sequence (P21917 whole entry): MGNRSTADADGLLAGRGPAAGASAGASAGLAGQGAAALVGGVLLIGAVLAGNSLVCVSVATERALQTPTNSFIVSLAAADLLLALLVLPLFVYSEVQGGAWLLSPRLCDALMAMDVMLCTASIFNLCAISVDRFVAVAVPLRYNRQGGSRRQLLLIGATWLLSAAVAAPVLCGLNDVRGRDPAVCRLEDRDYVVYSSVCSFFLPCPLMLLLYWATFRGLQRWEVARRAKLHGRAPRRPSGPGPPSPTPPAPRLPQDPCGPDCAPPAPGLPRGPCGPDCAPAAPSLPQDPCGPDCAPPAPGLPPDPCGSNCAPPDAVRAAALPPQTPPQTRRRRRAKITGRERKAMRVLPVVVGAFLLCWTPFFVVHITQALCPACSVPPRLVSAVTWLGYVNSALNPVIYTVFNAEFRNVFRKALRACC
# [3] = molecular target: D(1A) dopamine receptor (Bos taurus, UniProt Q95136); assay: Ability to displace [3H]SCH-23,390 radioligand from bovine Dopamine receptor D1
# [4] = molecular target: T1, D(2) dopamine receptor; assay: Ability to displace [3H]spiperone radioligand from cloned human Dopamine receptor D2 in CHO cells; type: cell-based
# [5] = molecular target: D(3) dopamine receptor (Homo sapiens, UniProt P35462); assay: Ability to displace [3H]spiperone radioligand from cloned human Dopamine receptor D3 in CHO cells; type: cell-based
# Procedure, shortened: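 Human D3 receptor stably expressed in CHO cells, membranes labelled with [3H]spiperone in a competition format.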
# [6] = molecular target: 5-hydroxytryptamine receptor 2A (Sus scrofa, UniProt P50129); assay: Ability to displace [3H]-Ketanserin radioligand from porcine 5-hydroxytryptamine 2A receptor
# [7] = molecular target: T3, D(4) dopamine receptor (Homo sapiens) (UniProt P21917)
# T3 sequence (whole entry): T2 sequence (P21917 whole entry)
# [8] = molecular target: T2, D(4) dopamine receptor; assay: Effective concentration of compound required against human Dopamine D4.2 receptor; type: functional
# Sequence of D(1A) dopamine receptor (Q95136 whole entry): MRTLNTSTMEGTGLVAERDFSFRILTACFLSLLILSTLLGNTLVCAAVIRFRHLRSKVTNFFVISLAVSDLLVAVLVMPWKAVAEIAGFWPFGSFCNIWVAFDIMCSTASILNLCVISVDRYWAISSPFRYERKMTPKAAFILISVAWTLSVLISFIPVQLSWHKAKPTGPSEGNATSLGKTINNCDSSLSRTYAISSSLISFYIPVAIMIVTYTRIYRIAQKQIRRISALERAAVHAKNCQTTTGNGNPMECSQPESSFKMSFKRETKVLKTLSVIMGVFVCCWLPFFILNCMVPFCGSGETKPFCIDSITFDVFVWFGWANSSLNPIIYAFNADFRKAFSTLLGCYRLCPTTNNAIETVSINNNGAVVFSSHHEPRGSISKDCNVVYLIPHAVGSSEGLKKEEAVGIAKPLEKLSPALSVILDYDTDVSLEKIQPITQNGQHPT
# T1 sequence (P14416 whole entry): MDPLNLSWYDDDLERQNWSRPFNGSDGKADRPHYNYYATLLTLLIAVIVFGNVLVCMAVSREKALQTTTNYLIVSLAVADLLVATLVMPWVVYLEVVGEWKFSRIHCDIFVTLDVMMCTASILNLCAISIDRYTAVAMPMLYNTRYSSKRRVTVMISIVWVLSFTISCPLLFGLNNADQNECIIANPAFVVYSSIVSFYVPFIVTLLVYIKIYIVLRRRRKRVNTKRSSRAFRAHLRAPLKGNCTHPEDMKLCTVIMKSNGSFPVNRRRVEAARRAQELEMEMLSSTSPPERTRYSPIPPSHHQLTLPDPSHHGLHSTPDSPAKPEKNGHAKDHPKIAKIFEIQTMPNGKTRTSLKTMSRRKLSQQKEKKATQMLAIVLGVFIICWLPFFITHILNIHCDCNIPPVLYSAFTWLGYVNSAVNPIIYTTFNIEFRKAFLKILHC
# Sequence of 5-hydroxytryptamine receptor 2A (P50129 whole entry): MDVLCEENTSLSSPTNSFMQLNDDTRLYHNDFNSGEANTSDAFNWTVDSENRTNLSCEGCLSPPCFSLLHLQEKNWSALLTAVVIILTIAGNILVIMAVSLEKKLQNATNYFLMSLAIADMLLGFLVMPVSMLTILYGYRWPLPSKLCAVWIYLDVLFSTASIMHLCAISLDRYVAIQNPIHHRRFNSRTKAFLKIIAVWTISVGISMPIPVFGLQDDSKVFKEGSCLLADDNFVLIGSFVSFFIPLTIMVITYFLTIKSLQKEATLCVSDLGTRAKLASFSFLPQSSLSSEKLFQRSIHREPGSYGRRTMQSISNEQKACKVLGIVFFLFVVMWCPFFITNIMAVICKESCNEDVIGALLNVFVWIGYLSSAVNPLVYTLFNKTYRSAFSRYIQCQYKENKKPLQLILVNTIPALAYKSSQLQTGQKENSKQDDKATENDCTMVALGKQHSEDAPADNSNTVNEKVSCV
# Sequence of D(3) dopamine receptor (P35462 whole entry): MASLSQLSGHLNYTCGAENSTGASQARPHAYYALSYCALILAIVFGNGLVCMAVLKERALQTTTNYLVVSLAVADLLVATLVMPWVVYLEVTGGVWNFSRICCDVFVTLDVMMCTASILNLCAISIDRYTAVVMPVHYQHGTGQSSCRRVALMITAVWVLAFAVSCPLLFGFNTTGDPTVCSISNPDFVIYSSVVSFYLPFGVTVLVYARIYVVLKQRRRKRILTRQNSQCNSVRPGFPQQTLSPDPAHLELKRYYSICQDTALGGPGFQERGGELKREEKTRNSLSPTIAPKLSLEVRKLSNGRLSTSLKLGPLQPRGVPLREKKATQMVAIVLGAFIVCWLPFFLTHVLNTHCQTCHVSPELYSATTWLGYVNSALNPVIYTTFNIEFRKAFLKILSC
pKi [1],pKi [2],pKi [3],pKi [4],pKi [5],pKi [6],pEC50 [7],pEC50 [8],SMILES
6.12,7.08,5.57,6.26,6.17,–,–,–,C(#Cc1c[nH]c(CN2CCN(c3ccccc3)CC2)c1)c1ccccc1
5.62,7.74,5.92,5.47,6.14,6.35,8.11,–,N#Cc1cc(CN2CCN(c3ccccc3)CC2)c[nH]1
6.64,7.92,5.68,6.77,6.27,5.89,–,8.17,c1ccc(-c2c[nH]c(CN3CCN(c4ccccc4)CC3)c2)cc1
5.51,7.00,5.27,5.52,6.24,–,–,–,c1ccc(N2CCN(Cc3ccc[nH]3)CC2)cc1
6.11,8.23,5.70,6.24,6.07,6.42,–,8.72,C#Cc1c[nH]c(CN2CCN(c3ccccc3)CC2)c1
5.43,7.68,5.34,5.10,5.74,6.21,–,8.25,N#Cc1c[nH]c(CN2CCN(c3ccccc3)CC2)c1
